# Source: ChEMBL document CHEMBL3769404, “Novobiocin Analogues That Inhibit the MAPK Pathway” (J Med Chem, 2016)
# The source made the active and inactive calls. The rule behind the calls is not given here.
# How the values were obtained:
# A549 [1] = assay: Effect on B-Raf level in human A549 cells at five times IC50 value after 12 to 24 hrs by Western blot analysis; format: ADME, cell-based
# Method in brief: (§1)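 MPER lysates with protease/phosphatase inhibitors. 15 µg protein per lane on reducing 10% SDS gels, transferred to PVDF, immunoblotted, HRP chemiluminescent detection.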
# A549 [2] = assay: Cytotoxicity against human A549 cells assessed as cell growth inhibition after 72 hrs by MTS assay; format: functional, cell-based; conditions: A549, 72 h
# Method in brief: (§2)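 Cells grown to confluence, seeded at 2000 cells/well and left overnight to attach. Compound added across a concentration range in DMSO (1% final), then 72 h at 37 °C, 5% CO2. Growth read by MTS/PMS relative to 1% DMSO wells (100% growth). IC50 taken from two separate experiments, each in triplicate.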
# [3] = target: T1, Heat shock protein HSP90 (Homo sapiens) (UniProt P07900+P08238); assay: Inhibition of Hsp90 in human A549 cells assessed as decrease in Her2 levels at five times IC50 value after 24 hrs by Western blot analysis; format: cell-based; method in brief: as §1
# [4] = target: T1, Heat shock protein HSP90 (Homo sapiens); assay: Inhibition of Hsp90 in human A549 cells assessed as decrease in c-Raf levels at five times IC50 value after 24 hrs by Western blot analysis; format: cell-based; method in brief: as §1
# [5] = target: T1, Heat shock protein HSP90 (Homo sapiens); assay: Inhibition of Hsp90 in human A549 cells assessed as decrease in EGFR levels at five times IC50 value after 24 hrs by Western blot analysis; format: cell-based; method in brief: as §1
# [6] = target: T2, B-raf/RAF proto-oncogene serine/threonine-protein kinase (Homo sapiens) (UniProt P04049+P15056); assay: Inhibition of B-Raf/C-Raf in human A549 cells assessed as decrease in phosphorylated MEK levels at five times IC50 value after 12 hrs by Western blot analysis; format: cell-based
# T2 sequence (P04049 whole entry, looked up): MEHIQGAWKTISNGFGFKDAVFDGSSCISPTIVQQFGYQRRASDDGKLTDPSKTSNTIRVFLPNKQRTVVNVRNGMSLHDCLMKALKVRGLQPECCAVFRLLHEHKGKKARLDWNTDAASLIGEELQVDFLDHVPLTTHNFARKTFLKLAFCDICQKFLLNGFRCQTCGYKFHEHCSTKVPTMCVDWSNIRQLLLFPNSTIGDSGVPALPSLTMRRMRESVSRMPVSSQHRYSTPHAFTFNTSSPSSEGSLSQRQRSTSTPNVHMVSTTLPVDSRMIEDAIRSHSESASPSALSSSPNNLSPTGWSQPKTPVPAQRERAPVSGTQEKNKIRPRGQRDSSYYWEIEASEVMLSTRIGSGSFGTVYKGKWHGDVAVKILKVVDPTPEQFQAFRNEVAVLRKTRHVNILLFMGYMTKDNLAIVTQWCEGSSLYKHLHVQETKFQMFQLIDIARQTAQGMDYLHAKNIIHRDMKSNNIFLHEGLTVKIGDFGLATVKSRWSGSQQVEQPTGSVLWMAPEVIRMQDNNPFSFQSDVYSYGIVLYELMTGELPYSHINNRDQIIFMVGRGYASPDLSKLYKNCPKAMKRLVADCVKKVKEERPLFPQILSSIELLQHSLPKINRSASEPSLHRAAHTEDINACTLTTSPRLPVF
# T2 sequence (P15056 whole entry, looked up): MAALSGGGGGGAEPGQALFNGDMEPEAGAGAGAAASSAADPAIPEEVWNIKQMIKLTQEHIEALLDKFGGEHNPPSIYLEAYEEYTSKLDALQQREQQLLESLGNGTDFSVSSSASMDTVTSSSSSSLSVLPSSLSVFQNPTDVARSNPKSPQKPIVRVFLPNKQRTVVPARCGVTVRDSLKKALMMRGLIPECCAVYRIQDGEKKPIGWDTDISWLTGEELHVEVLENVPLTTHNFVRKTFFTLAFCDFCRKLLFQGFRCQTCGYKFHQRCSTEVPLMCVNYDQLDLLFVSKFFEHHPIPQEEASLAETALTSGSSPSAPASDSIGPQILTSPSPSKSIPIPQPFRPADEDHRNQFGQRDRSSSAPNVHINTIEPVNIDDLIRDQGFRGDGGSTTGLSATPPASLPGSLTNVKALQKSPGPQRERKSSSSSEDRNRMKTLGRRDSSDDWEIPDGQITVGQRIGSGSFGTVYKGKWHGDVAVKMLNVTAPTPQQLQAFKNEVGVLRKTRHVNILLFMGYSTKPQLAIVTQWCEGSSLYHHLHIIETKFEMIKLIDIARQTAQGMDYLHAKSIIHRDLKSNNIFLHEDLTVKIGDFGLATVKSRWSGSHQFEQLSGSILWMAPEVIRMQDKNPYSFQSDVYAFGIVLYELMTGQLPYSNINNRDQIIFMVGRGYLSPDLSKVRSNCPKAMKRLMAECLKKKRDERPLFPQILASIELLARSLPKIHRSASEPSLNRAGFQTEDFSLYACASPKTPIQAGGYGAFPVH
# [7] = target: T2, B-raf/RAF proto-oncogene serine/threonine-protein kinase (Homo sapiens); assay: Inhibition of B-Raf/C-Raf in human A549 cells assessed as effect on phosphorylated MEK levels at five times IC50 value after 24 hrs by Western blot analysis; format: cell-based; method in brief: as §1
# [8] = target: T2, B-raf/RAF proto-oncogene serine/threonine-protein kinase (Homo sapiens); assay: Inhibition of B-Raf/C-Raf in human A549 cells assessed as effect on phosphorylated ERK levels at five times IC50 value after 24 hrs by Western blot analysis; format: cell-based; method in brief: as §1
# [9] = target: T2, B-raf/RAF proto-oncogene serine/threonine-protein kinase (Homo sapiens); assay: Inhibition of B-Raf/C-Raf in human A549 cells assessed as decrease in phosphorylated ERK levels at five times IC50 value after 12 hrs by Western blot analysis; format: cell-based
# MRC5 = assay: Cytotoxicity against human MRC5 cells assessed as cell growth inhibition after 72 hrs by MTS assay; format: cell-based; conditions: MRC5, 72 h; method in brief: as §2
# [10] = target: T1, Heat shock protein HSP90 (Homo sapiens); assay: Inhibition of Hsp90 in human A549 cells assessed as decrease in EGFR levels at five times IC50 value after 12 hrs by Western blot analysis; format: cell-based
# [11] = target: T1, Heat shock protein HSP90 (Homo sapiens); assay: Inhibition of Hsp90 in human A549 cells assessed as decrease in Her2 levels at five times IC50 value after 12 hrs by Western blot analysis; format: cell-based
# MCF7 [12] = assay: Effect on Hsp90 expression in human MCF7 cells at 0.5 to 5 times IC50 value after 12 hrs by western blot analysis; format: ADME, cell-based; conditions: mcf7, 12 h
# Method in brief: (§3)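 MPER lysates. 15 µg protein per lane, reducing 10% SDS-PAGE, PVDF transfer, immunoblot for EGFR, Her2, C-Raf and Hsp90, chemiluminescent detection.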
# [13] = target: T1, Heat shock protein HSP90 (Homo sapiens); assay: Inhibition of Hsp90 in human MCF7 cells assessed as decrease in Her2 levels at five times IC50 value after 12 hrs by Western blot analysis; format: cell-based; method in brief: as §3
# [14] = target: T1, Heat shock protein HSP90 (Homo sapiens); assay: Inhibition of Hsp90 in human A549 cells assessed as decrease in C-Raf levels at five times IC50 value after 12 hrs by Western blot analysis; format: cell-based
# [15] = target: T1, Heat shock protein HSP90 (Homo sapiens); assay: Inhibition of Hsp90 in human MCF7 cells assessed as decrease in C-Raf levels at five times IC50 value after 12 hrs by Western blot analysis; format: cell-based; method in brief: as §3
# MCF7 [16] = assay: Cytotoxicity against human MCF7 cells assessed as cell growth inhibition after 72 hrs by MTS assay; format: functional, cell-based; conditions: MCF7, 72 h; method in brief: as §2
# [17] = target: T1, Heat shock protein HSP90 (Homo sapiens); assay: Inhibition of Hsp90 in human MCF7 cells assessed as decrease in EGFR levels at five times IC50 value after 12 hrs by Western blot analysis; format: cell-based; method in brief: as §3
# A549 [18] = assay: Effect on total Mek level in human A549 cells at five times IC50 value after 2 to 12 hrs by western blot analysis; format: ADME, cell-based
# Method in brief: (§4)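 Lysed in MPER with protease/phosphatase inhibitors, clarified at 14,000g. 15 µg protein per lane run on reducing 10% gels, transferred to PVDF, immunoblotted, detected by HRP chemiluminescence.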
# [19] = target: T1, Heat shock protein HSP90 (Homo sapiens); assay: Inhibition of Hsp90 in human MCF7 cells assessed as effect on c-Raf protein degradation at 0.5 to 5 times IC50 value after 12 hrs by western blot analysis; format: cell-based; method in brief: as §3
# A549 [20] = assay: Effect on total Erk level in human A549 cells at five times IC50 value after 2 to 12 hrs by western blot analysis; format: ADME, cell-based; method in brief: as §4
# [21] = target: T1, Heat shock protein HSP90 (Homo sapiens); assay: Inhibition of Hsp90 in human PC3MM2 cells upto 100 uM by luciferase refolding assay; format: cell-based
# Method in brief: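 Luciferase-expressing PC3-MM2 cells heat-denatured at 50 °C for 8–12 min until luminescence fell to 1% of initial. 60,000 cells/100 µL added to compound (0–100 µM, 1% DMSO final) and left 1 h to recover. Luciferin/ATP/CoA reagent then added and luminescence read at once. Refolding expressed relative to 1% DMSO wells; triplicate points fitted to dose-response curves.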
# [22] = target: T1, Heat shock protein HSP90 (Homo sapiens); assay: Inhibition of Hsp90 in human MCF7 cells assessed as effect on Her2 protein degradation at 0.5 to 5 times IC50 value after 12 hrs by western blot analysis; format: cell-based; method in brief: as §3
# A549 [23] = assay: Inhibition of PI3K activity in human A549 cells assessed as effect on phosphorylated Akt level at five times IC50 value after 2 to 12 hrs by Western blot analysis; format: cell-based; method in brief: as §4
# [24] = target: T1, Heat shock protein HSP90 (Homo sapiens); assay: Inhibition of Hsp90 in human A549 cells assessed as effect on c-Raf protein degradation at 0.5 to 5 times IC50 value after 12 hrs by western blot analysis; format: cell-based; method in brief: as §3
# [25] = target: T2, B-raf/RAF proto-oncogene serine/threonine-protein kinase (Homo sapiens); assay: Inhibition of B-Raf/C-Raf in human A549 cells assessed as decrease in phosphorylated MEK levels at five times IC50 value by Western blot analysis; format: cell-based; conditions: TDE = time-dependent effect
# [26] = target: T2, B-raf/RAF proto-oncogene serine/threonine-protein kinase (Homo sapiens); assay: Inhibition of B-Raf/C-Raf heterodimerization in human A549 cells at five times IC50 value after 24 hrs by SDS-PAGE/Western blot analysis; format: cell-based
# Method in brief: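 Lysed in 0.1% NP40, 50 mM Tris pH 7.5, 150 mM NaCl with inhibitors. 500 µg protein incubated with B-Raf antibody overnight at 4 °C, captured on Protein G beads for 3 h at 4 °C, washed, eluted, then SDS-PAGE and immunoblot for c-Raf.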
# A549 [27] = assay: Effect of total Akt levels in human A549 cells at five times IC50 value after 2 to 12 hrs by Western blot analysis; format: ADME, cell-based; method in brief: as §4
# [28] = target: T2, B-raf/RAF proto-oncogene serine/threonine-protein kinase (Homo sapiens); assay: Inhibition of B-Raf/C-Raf in human A549 cells assessed as decrease in phosphorylated ERK levels after 12 hrs by Western blot analysis; format: cell-based
# [29] = target: T2, B-raf/RAF proto-oncogene serine/threonine-protein kinase (Homo sapiens); assay: Inhibition of B-Raf/C-Raf in human A549 cells assessed as decrease in phosphorylated MEK levels after 12 hrs by Western blot analysis; format: cell-based
# [30] = target: T1, Heat shock protein HSP90 (Homo sapiens); assay: Inhibition of Hsp90 in human A549 cells assessed as decrease in C-Raf levels at five times IC50 value after 2 to 12 hrs by Western blot analysis; format: cell-based; method in brief: as §4
# [31] = target: T1, Heat shock protein HSP90 (Homo sapiens); assay: Inhibition of Hsp90 in human A549 cells assessed as effect on EGFR levels at five times IC50 value after 2 to 12 hrs by Western blot analysis; format: cell-based; method in brief: as §4
# [32] = target: T1, Heat shock protein HSP90 (Homo sapiens); assay: Inhibition of Hsp90 in human A549 cells assessed as effect on Her2 protein degradation at 0.5 to 5 times IC50 value after 12 hrs by western blot analysis; format: cell-based; method in brief: as §3
# [33] = target: T1, Heat shock protein HSP90 (Homo sapiens); assay: Inhibition of Hsp90 in human MCF7 cells assessed as effect on EGFR protein degradation at 0.5 to 5 times IC50 value after 12 hrs by western blot analysis; format: cell-based; method in brief: as §3
# [34] = target: T2, B-raf/RAF proto-oncogene serine/threonine-protein kinase (Homo sapiens); assay: Inhibition of B-Raf/C-Raf in human A549 cells assessed as decrease in phosphorylated ERK levels at five times IC50 value by Western blot analysis; format: cell-based; conditions: TDE = time-dependent effect
# [35] = target: T1, Heat shock protein HSP90 (Homo sapiens); assay: Inhibition of Hsp90 in human A549 cells assessed as effect on EGFR protein degradation at 0.5 to 5 times IC50 value after 12 hrs by western blot analysis; format: cell-based; method in brief: as §3
# [36] = Cytotoxicity against human SKBR3 cells by MTS assay; conditions: SK-BR-3
structure (smiles),measurement,setting,value
N#Cc1c(Oc2ccc(F)c(NC(=O)Cc3cccc(C(F)(F)F)c3)c2)ccc2nc(NC(=O)C3CC3)sc12,Activity,A549 [1],Non-toxic
same,IC50,A549 [2],1700 nM
Cc1c(OC2CCN(C)CC2)ccc2cc(NC(=O)Nc3cccc(-c4ccccc4)c3)c(=O)oc12,inhibition,[3],Active
same,inhibition,[4],Active
same,inhibition,[5],Active
same,IC50,A549 [2],60 nM
COc1cccc(-c2cccc(NC(=O)Nc3cc4ccc(OC5CCN(C)CC5)c(C)c4oc3=O)c2)c1,inhibition,[6],Active
same,inhibition,[7],inactive
same,inhibition,[8],inactive
same,inhibition,[9],Active
same,IC50,A549 [2],280 nM
Cc1c(OC2CCN(C)CC2)ccc2cc(NC(=O)Nc3ccccc3)c(=O)oc12,IC50,MRC5,3600 nM
same,inhibition,[10],Active
same,inhibition,[11],Active
same,Activity,MCF7 [12],Non-toxic
same,inhibition,[13],Active
same,inhibition,[14],Active
same,inhibition,[15],Active
same,IC50,MCF7 [16],770 nM
same,inhibition,[17],Active
same,IC50,A549 [2],240 nM
CCCS(=O)(=O)Nc1ccc(F)c(C(=O)c2c[nH]c3ncc(-c4ccc(Cl)cc4)cc23)c1F [VEMURAFENIB],Activity,A549 [1],Non-toxic
COc1ccc(NC(=O)Nc2cc3ccc(OC4CCN(C)CC4)c(C)c3oc2=O)cc1-c1ccccc1,inhibition,[6],Active
same,inhibition,[7],inactive
same,inhibition,[8],inactive
same,inhibition,[9],Active
same,IC50,A549 [2],410 nM
COc1cccc(-c2cc(NC(=O)Nc3cc4ccc(OC5CCN(C)CC5)c(C)c4oc3=O)ccc2OC)c1,Activity,A549 [18],Non-toxic
same,inhibition,[19],inactive
same,Activity,A549 [20],Non-toxic
same,inhibition,[21],inactive
same,inhibition,[22],inactive
same,Activity,A549 [23],inactive
same,inhibition,[24],inactive
same,IC50,MRC5,4300 nM
same,inhibition,[25],tde
same,inhibition,[26],Active
same,Activity,A549 [27],Non-toxic
same,inhibition,[28],Dose-dependent effect
same,inhibition,[29],Dose-dependent effect
same,inhibition,[30],inactive
same,inhibition,[31],inactive
same,inhibition,[32],inactive
same,IC50,MCF7 [16],170 nM
same,inhibition,[33],inactive
same,inhibition,[34],tde
same,inhibition,[35],inactive
same,IC50,A549 [2],150 nM
CO[C@@H]1[C@@H](OC(N)=O)[C@@H](O)[C@H](Oc2ccc3c(O)c(NC(=O)c4ccc(O)c(CC=C(C)C)c4)c(=O)oc3c2C)OC1(C)C [NOVOBIOCIN],IC50,[36],700000 nM
